For experiment [1], the target named is T1, Carbonic anhydrase 4 (Bos taurus) (UniProt Q95323).
T1 sequence (whole entry): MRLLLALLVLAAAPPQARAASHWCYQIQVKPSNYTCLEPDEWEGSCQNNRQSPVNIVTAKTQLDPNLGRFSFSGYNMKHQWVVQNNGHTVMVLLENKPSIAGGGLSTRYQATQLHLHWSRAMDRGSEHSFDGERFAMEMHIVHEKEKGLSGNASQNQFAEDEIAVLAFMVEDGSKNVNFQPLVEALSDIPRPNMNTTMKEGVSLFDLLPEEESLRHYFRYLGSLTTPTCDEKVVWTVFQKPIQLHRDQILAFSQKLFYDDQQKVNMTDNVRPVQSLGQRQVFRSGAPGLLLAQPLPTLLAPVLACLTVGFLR
In words: In vitro carbonic anhydrase IV activation in bovine lung microsomes. The note with it: Microsome. A digest of the protocol: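 CA IV isolated from bovine lung microsomes and quantified by ethoxzolamide titration; used at 39 nM. 4-Nitrophenyl acetate hydrolysis initial rates followed at 400 nm, 25 °C, pH 7.40, substrate 2×10-2 to 1×10^-6 M. Activator preincubated with enzyme 15 min at room temperature. Dilutions down to 0.1 nM. Non-enzymatic rate subtracted. KA given as mean of at least three determinations.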

Experiment [2] deals with Carbonic anhydrase 2 (Homo sapiens) (UniProt P00918). In words: In vitro carbonic anhydrase activation in human cloned Carbonic anhydrase II (hCA II).
The target in experiment [3] is Carbonic anhydrase 1 (Homo sapiens) (UniProt P00915). In words: In vitro carbonic anhydrase activation in human cloned Carbonic anhydrase I (hCA I).

The values below come from ChEMBL document CHEMBL1135797, “Carbonic anhydrase activators: high affinity isozymes I, II, and IV activators, incorporating a beta-alanyl-histidine scaffold” (2002).

Chain of Carbonic anhydrase 1 (Homo sapiens) (P00915 2-261 limits assumed): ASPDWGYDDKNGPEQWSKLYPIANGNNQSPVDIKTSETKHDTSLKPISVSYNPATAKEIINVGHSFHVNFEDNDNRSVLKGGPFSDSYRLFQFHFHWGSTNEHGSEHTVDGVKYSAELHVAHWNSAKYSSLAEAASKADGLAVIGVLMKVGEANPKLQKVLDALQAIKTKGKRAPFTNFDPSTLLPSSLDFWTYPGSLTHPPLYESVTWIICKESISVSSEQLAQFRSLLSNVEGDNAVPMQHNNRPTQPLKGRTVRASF

As for `Cc1ccccc1S(=O)(=O)NC(=O)N[C@@H](Cc1c[nH]c2ccccc12)C(=O)NCCC(=O)N[C@@H](Cc1c[nH]cn1)C(=O)O`, the KA in experiment [1] came to 3.7 µM; in experiment [2], 14 µM; in experiment [3], 0.21 µM.
For `Cc1ccccc1S(=O)(=O)NC(=O)N[C@@H](CC(C)C)C(=O)NCCC(=O)N[C@@H](Cc1c[nH]cn1)C(=O)O`, in that order: 3 µM, 12 µM and 0.2 µM.
The like results for `Cc1ccccc1S(=O)(=O)NC(=O)N1CCCC1C(=O)NCC(=O)NCCC(=O)NC(Cc1c[nH]cn1)C(=O)O` (centres undefined) were, in that order, 0.01 µM, 0.03 µM and 0.006 µM.
For `Cc1ccccc1S(=O)(=O)NC(=O)N[C@@H](CCCCN)C(=O)NCCC(=O)N[C@@H](Cc1c[nH]cn1)C(=O)O`, in that order: 0.8 µM, 1.5 µM and 0.04 µM.
For `O=C(CCNC(=O)C1CCCN(C(=O)NS(=O)(=O)c2ccc(F)cc2)C1)NC(Cc1c[nH]cn1)C(=O)O` (centres undefined), the KA in experiment [1] is 2.4 µM; in experiment [2], 6 µM; in experiment [3] it was 0.15 µM.
For `O=C(CCNC(=O)[C@H](Cc1c[nH]cn1)NC(=O)NS(=O)(=O)c1ccc(F)cc1)N[C@@H](Cc1c[nH]cn1)C(=O)O`, in that order: 0.1 µM, 0.5 µM and 0.03 µM.
`CC[C@H](C)[C@@H](NC(=O)NS(=O)(=O)c1ccc(F)cc1)C(=O)NCCC(=O)NC(Cc1c[nH]cn1)C(=O)O` (some centres undefined): the KA was determined as 1 µM in experiment [1], 8 µM in experiment [2] and 0.15 µM in experiment [3].
The like results for `O=C(CCNC(=O)[C@@H]1CCCN1C(=O)[C@H](Cc1ccccc1)NC(=O)NS(=O)(=O)c1ccc(F)cc1)N[C@@H](Cc1c[nH]cn1)C(=O)O` were, in that order, 0.008 µM, 0.02 µM and 0.005 µM.
The like results for `O=C(CCNC(=O)NS(=O)(=O)c1ccc(F)cc1)NCCC(=O)N[C@@H](Cc1c[nH]cn1)C(=O)O` were, in that order, 3.9 µM, 13 µM and 0.2 µM.
On to `C[C@H](NC(=O)NS(=O)(=O)c1ccc(F)cc1)C(=O)NCCC(=O)NC(Cc1c[nH]cn1)C(=O)O` (some centres undefined), for which the KA in experiment [1] came out at 2 µM; in experiment [2] it was 13 µM; in experiment [3] it was 0.21 µM.
The like results for `Cc1ccccc1S(=O)(=O)NC(=O)N[C@@H](C)C(=O)NCCC(=O)N[C@@H](Cc1c[nH]cn1)C(=O)O` were, in that order, 2.3 µM, 13 µM and 0.24 µM.
In the case of `Cc1ccccc1S(=O)(=O)NC(=O)N1CCC(C(=O)NCCC(=O)NC(Cc2c[nH]cn2)C(=O)O)CC1` (centres undefined), the KA in experiment [1] is 3.1 µM; in experiment [2], 9 µM; in experiment [3], 0.13 µM.
For `Cc1ccccc1S(=O)(=O)NC(=O)NCC(=O)NCC(=O)NCCC(=O)N[C@@H](Cc1c[nH]cn1)C(=O)O`, in that order: 1.5 µM, 10 µM and 0.16 µM.
The like results for `Cc1ccccc1S(=O)(=O)NC(=O)NCC(=O)NCCC(=O)N[C@@H](Cc1c[nH]cn1)C(=O)O` were, in that order, 2.2 µM, 16 µM and 0.23 µM.
For `NCCCC[C@H](NC(=O)NS(=O)(=O)c1ccc(F)cc1)C(=O)NCCC(=O)N[C@@H](Cc1c[nH]cn1)C(=O)O`, in that order: 0.3 µM, 1.3 µM and 0.02 µM.
Consider `O=C(CCNC(=O)[C@H](Cc1c[nH]c2ccccc12)NC(=O)NS(=O)(=O)c1ccc(F)cc1)N[C@@H](Cc1c[nH]cn1)C(=O)O`, for which the KA in experiment [1] is 3.2 µM; in experiment [2] it was 13 µM; in experiment [3], 0.19 µM.
For `Cc1ccccc1S(=O)(=O)NC(=O)N1CCCC(C(=O)NCCC(=O)NC(Cc2c[nH]cn2)C(=O)O)C1` (centres undefined), in that order: 3 µM, 9 µM and 0.16 µM.
For `Cc1ccccc1S(=O)(=O)NC(=O)N[C@H](C(=O)NCCC(=O)N[C@@H](Cc1c[nH]cn1)C(=O)O)C(C)C`, in that order: 2.4 µM, 9 µM and 0.18 µM.
